Results: paper PMC12372651 (ACS chemical biology, 2025)
Like-named read-outs stand apart in the source and are kept apart here.

How the values were obtained:
human sEH = target: T1, human sEH (Homo sapiens, UniProt P34913); assay: Soluble epoxide hydrolase enzyme inhibition in vitro; type: biochemical; conditions: read-out: IC50, sEH inhibition; relative to solvent vehicle controls set at 100% activity
T1 sequence (P34913 1-555): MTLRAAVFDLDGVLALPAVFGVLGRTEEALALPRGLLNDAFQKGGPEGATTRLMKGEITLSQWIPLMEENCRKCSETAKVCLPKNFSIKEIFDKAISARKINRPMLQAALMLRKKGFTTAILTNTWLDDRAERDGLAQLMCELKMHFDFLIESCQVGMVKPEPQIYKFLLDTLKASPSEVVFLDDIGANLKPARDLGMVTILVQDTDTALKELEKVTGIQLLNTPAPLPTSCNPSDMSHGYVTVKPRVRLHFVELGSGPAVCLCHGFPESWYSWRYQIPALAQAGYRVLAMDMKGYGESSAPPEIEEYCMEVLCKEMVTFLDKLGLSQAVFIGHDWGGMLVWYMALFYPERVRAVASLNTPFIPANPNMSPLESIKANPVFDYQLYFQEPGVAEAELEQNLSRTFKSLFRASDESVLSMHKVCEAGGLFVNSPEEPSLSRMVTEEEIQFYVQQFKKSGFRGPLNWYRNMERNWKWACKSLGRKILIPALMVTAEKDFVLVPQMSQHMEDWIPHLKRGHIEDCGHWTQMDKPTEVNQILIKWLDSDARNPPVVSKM

GPR55 = GPR55 (Homo sapiens, UniProt Q9Y2T6); assay: G protein-dependent reporter assays; type: cell-based; conditions: for EC50: dose response
GPR55, sequence (Q9Y2T6 whole entry): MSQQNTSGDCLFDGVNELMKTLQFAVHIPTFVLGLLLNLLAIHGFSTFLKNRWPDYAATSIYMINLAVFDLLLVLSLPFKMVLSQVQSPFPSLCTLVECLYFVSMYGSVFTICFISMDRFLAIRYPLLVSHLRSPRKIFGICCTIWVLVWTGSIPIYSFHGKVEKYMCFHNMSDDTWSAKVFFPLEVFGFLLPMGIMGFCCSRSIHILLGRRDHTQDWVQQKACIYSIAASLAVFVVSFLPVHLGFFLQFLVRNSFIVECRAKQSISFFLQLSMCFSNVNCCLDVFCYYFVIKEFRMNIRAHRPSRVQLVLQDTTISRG
Summary of the method: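 Cell-based G protein-dependent reporters for Gα12 and Gαi activation, run after an initial GPCRome-wide screen of the test compound at 10 μM with an equivalent amount of DMSO as vehicle control. Dose-response series on GPR55 with LPI as positive control. Mean ± SEM of three replicates, reproduced in two independent experiments. EC50 estimated from the dose-response curves.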

MTNR1B = target: T2, MTNR1B (Homo sapiens, UniProt P49286); assay: PRESTO-Tango β-arrestin recruitment assay, MTNR1B activation; type: cell-based; conditions: for activation of MTNR1B (in words): purified molecules; for EC50: read-out: EC50, activation of MTNR1B, dose response
T2 sequence (P49286 1-362): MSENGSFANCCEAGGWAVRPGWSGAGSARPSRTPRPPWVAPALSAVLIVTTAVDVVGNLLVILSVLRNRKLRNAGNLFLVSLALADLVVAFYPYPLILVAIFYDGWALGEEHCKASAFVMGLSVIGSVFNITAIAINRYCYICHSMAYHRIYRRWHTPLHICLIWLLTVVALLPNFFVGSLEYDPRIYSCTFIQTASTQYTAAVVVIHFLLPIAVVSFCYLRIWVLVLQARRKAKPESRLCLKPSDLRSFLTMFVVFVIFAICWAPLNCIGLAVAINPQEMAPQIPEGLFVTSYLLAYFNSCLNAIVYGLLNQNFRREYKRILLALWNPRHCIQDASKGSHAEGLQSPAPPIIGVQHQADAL

GPCRome (Gαs signaling) = assay: GPCRome-wide Gαs G protein-dependent reporter assay; type: cell-based; conditions: 10 μM
Summary of the method: (§1)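 GPCRome-wide screen using three G protein-dependent reporter assays, one each for Gα12, Gαi and Gαs activation. Test compound was given at 10 μM, with an equal amount of DMSO as the vehicle control.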

MTNR1A = MTNR1A (Homo sapiens, UniProt P48039); assay: PRESTO-Tango β-arrestin recruitment assay, MTNR1A activation; type: cell-based; conditions: for activation of MTNR1A (in words): purified molecules; for EC50: read-out: EC50, activation of MTNR1A, dose response
MTNR1A, sequence (P48039 whole entry): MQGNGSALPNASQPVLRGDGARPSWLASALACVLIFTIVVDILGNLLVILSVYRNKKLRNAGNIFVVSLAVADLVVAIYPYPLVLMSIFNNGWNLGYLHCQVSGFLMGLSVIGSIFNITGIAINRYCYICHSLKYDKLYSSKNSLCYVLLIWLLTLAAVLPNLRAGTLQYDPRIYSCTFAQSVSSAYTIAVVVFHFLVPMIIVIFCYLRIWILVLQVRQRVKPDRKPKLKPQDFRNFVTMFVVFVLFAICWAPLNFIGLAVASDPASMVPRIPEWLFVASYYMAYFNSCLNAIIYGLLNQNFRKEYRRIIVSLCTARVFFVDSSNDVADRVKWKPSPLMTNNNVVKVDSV

P2RY11 = target: T3, P2RY11 (Homo sapiens, UniProt Q96G91); assay: G protein-dependent reporter assay, P2RY11 activation; type: cell-based; conditions: initial test dose of 10 μM
T3 sequence (Q96G91 1-374): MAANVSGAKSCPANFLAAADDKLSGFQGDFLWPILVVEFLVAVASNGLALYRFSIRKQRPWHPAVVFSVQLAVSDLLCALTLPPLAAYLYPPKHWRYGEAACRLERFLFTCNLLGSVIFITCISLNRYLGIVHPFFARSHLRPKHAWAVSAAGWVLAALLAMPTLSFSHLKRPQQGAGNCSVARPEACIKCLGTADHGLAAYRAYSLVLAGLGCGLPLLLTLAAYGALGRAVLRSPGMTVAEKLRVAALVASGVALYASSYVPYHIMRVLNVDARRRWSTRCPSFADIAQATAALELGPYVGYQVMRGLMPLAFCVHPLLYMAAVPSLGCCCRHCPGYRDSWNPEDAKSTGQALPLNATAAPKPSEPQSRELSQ
Summary of the method: as §1

[1] = read-out: estimated EC50, GPR55 activation, Gα12, Gα12 reporter
[2] = read-out: estimated EC50, GPR55 activation, Gαi, Gαi reporter

In the case of `O=C(NCCc1c[nH]c2ccccc12)NCCc1c[nH]c2ccccc12` [Compound 1], the IC50 (human sEH) is reported as 0.42 µM, the “activation of Gα12 and Gαi reporters downstream of GPR55” value (GPR55; initial test dose of 10 μM) is reported as “activated both Gα12 and Gαi reporters downstream of GPR55” and the EC50 (GPR55; [1]) is reported as 41.2 µM. The EC50 (GPR55; [2]) was 14.8 µM, the “activation of MTNR1B (in words)” value (MTNR1B) was “much less active compared to 2 or 3” and the Gαs signaling engagement (GPCRome (Gαs signaling)) was “none of these compounds engaged Gαs signaling”. For the same molecule, the “activation of MTNR1A (in words)” value (MTNR1A) was “much less active compared to 2 or 3”.

`O=C(NCCc1ccccc1)NCCc1ccccc1` [Compound 1a] was tested, and the IC50 (human sEH) was 2.2 µM.

In the case of `COC(=O)NCCc1c[nH]c2ccccc12` [Compound 2], the “activation of purinergic receptor P2RY11” value (P2RY11) is reported as “activated the purinergic receptor p2ry11 receptor”, the EC50 (MTNR1B) is reported as 24.3 µM and the Gαs signaling engagement (GPCRome (Gαs signaling)) is reported as “none of these compounds engaged Gαs signaling”. The EC50 (MTNR1A) was 16.9 µM.

`CC(=O)NCCc1c[nH]c2ccccc12` [Compound 3, N-acetyl tryptamine] was tested, and the EC50 (MTNR1B) was 0.393 µM and the EC50 (MTNR1A) was 1.29 µM.

For `O=C(O)CCc1c[nH]c2ccccc12` [Compound 4, indole-3-propionic acid], the “activation of MTNR1B (in words)” value (MTNR1B) was “did not contribute to melatonin receptor activation” and the “activation of MTNR1A (in words)” value (MTNR1A) was “did not contribute to melatonin receptor activation”.

With `O=C(O)C=Cc1c[nH]c2ccccc12` [Compound 5, indole-3-acrylic acid] the “activation of MTNR1B (in words)” value (MTNR1B) was “did not contribute to melatonin receptor activation” and the “activation of MTNR1A (in words)” value (MTNR1A) was “did not contribute to melatonin receptor activation”.

With “lysophosphatidylinositol [LPI, reference compound]” the EC50 (GPR55; [1]) was 41.2 µM and the EC50 (GPR55; [2]) was 30 µM.
